In brackets after ≈: the same amount, converted by molar mass. Activity calls are given as the source filed them. No cut-off for these calls is given here.
What was measured:
Staphylococcus aureus [1] = assay: Antibacterial activity against methicillin-resistant Staphylococcus aureus USA300 measured after overnight incubation by broth double-dilution method; type: functional
How it was run: (§1)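 MIC by broth double-dilution in liquid Mueller-Hinton medium. Values are reported in µg/mL.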

Staphylococcus aureus [2] = assay: Antibacterial activity against methicillin-resistant Staphylococcus aureus BRS3 measured after overnight incubation by broth double-dilution method; type: functional; how it was run: as §1
Staphylococcus aureus [3] = assay: Antibacterial activity against methicillin-resistant Staphylococcus aureus S22 using 1 10^6CFU/ml measured after overnight incubation by broth double-dilution method; type: functional
Staphylococcus aureus [4] = assay: Antibacterial activity against methicillin-resistant Staphylococcus aureus USA200 measured after overnight incubation by broth double-dilution method; type: functional; how it was run: as §1
Enterococcus = assay: Antibacterial activity against Vancomycin-resistant Enterococcus measured after overnight incubation by broth double-dilution method; type: functional; how it was run: as §1
Staphylococcus aureus [5] = assay: Antibacterial activity against methicillin-sensitive Staphylococcus aureus ATCC 6538 measured after overnight incubation by broth double-dilution method; type: functional; how it was run: as §1
Staphylococcus aureus [6] = assay: Antibacterial activity against methicillin-resistant Staphylococcus aureus G6 measured after overnight incubation by broth double-dilution method; type: functional; how it was run: as §1
Staphylococcus aureus [7] = assay: Antibacterial activity against methicillin-resistant Staphylococcus aureus NRS77 measured after overnight incubation by broth double-dilution method; type: functional; how it was run: as §1
Staphylococcus aureus [8] = assay: Antibacterial activity against methicillin-sensitive Staphylococcus aureus ATCC 25923 measured after overnight incubation by broth double-dilution method; type: functional; how it was run: as §1
[9] = system: Staphylococcus epidermidis; assay: Antibiofilm activity against Staphylococcus epidermidis ATCC 35984 assessed as reduction of biofilm at […] ug/ml measured after 24 hrs by crystal violet staining based method relative to control; type: functional, RP62A; set-up: scale not given: the % may be the effect or the level left
Staphylococcus aureus [10] = assay: Antibacterial activity against methicillin-resistant Staphylococcus aureus 1 measured after overnight incubation by broth double-dilution method; type: functional; how it was run: as §1
Pseudomonas aeruginosa = assay: Antibacterial activity against Pseudomonas aeruginosa ATCC 27853 measured after overnight incubation by broth double-dilution method; type: functional
How it was run: (§2)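 MIC by broth double-dilution in Mueller-Hinton medium. Re-testing at the time-kill inoculum used 1×10^6 CFU/mL.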

[11] = system: Staphylococcus epidermidis; assay: Antibacterial activity against Staphylococcus epidermidis ATCC 35984 measured after overnight incubation by broth double-dilution method; type: functional; conditions: RP62A; how it was run: as §2
Staphylococcus aureus [12] = assay: Antibacterial activity against methicillin-resistant Staphylococcus aureus C7 measured after overnight incubation by broth double-dilution method; type: functional; how it was run: as §1
Staphylococcus aureus [13] = assay: Antibacterial activity against methicillin-resistant Staphylococcus aureus S22 measured after overnight incubation by broth double-dilution method; type: functional; how it was run: as §1
Staphylococcus aureus [14] = assay: Antibiofilm activity against methicillin-sensitive Staphylococcus aureus ATCC 6538 assessed as reduction in biofilm mass at 2 ug/ml measured after 24 hrs by crystal violet staining based method relative to control; type: functional; set-up: scale not given: the % may be the effect or the level left
Staphylococcus aureus [15] = assay: Antibacterial activity against methicillin-resistant Staphylococcus aureus USA600 measured after overnight incubation by broth double-dilution method; type: functional; how it was run: as §1
Staphylococcus aureus [16] = assay: Antibacterial activity against methicillin-resistant Staphylococcus aureus G1 measured after overnight incubation by broth double-dilution method; type: functional; how it was run: as §1
Enterobacter cloacae = assay: Antibacterial activity against Enterobacter cloacae ATCC 13047 measured after overnight incubation by broth double-dilution method; type: functional; conditions: subsp. cloacae ATCC 13047; how it was run: as §1
Staphylococcus aureus [17] = assay: Antibacterial activity against methicillin-resistant Staphylococcus aureus C19 measured after overnight incubation by broth double-dilution method; type: functional; how it was run: as §1
Enterococcus faecalis [18] = assay: Antibacterial activity against Enterococcus faecalis ATCC 49533 measured after overnight incubation by broth double-dilution method; type: functional; how it was run: as §2
Staphylococcus aureus [19] = assay: Antibacterial activity against methicillin-resistant Staphylococcus aureus NRS51 measured after overnight incubation by broth double-dilution method; type: functional; how it was run: as §1
Staphylococcus aureus [20] = assay: Antibacterial activity against methicillin-resistant Staphylococcus aureus USA100 measured after overnight incubation by broth double-dilution method; type: functional; how it was run: as §1
Staphylococcus aureus [21] = assay: Antibacterial activity against methicillin-resistant Staphylococcus aureus 2 measured after overnight incubation by broth double-dilution method; type: functional; how it was run: as §1
Staphylococcus aureus [22] = assay: Antibiofilm activity against methicillin-sensitive Staphylococcus aureus ATCC 6538 assessed as reduction of biofilm at […] ug/ml measured after 24 hrs by crystal violet staining based method relative to untreated control; type: functional; set-up: scale not given: the % may be the effect or the level left
[23] = system: Staphylococcus epidermidis; assay: Antibacterial activity against Staphylococcus epidermidis ATCC 12228 measured after overnight incubation by broth double-dilution method; type: functional; how it was run: as §2
Staphylococcus aureus [24] = assay: Antibacterial activity against methicillin-sensitive Staphylococcus aureus ATCC 29213 measured after overnight incubation by broth double-dilution method; type: functional; how it was run: as §1
Staphylococcus aureus [25] = assay: Antibacterial activity against methicillin-resistant Staphylococcus aureus C16 measured after overnight incubation by broth double-dilution method; type: functional; how it was run: as §1
Staphylococcus aureus [26] = assay: Antibacterial activity against methicillin-resistant Staphylococcus aureus C14 measured after overnight incubation by broth double-dilution method; type: functional; how it was run: as §1
Enterococcus faecalis [27] = assay: Antibacterial activity against Enterococcus faecalis ATCC 29212 measured after overnight incubation by broth double-dilution method; type: functional; how it was run: as §2
[28] = system: Mycolicibacterium smegmatis; assay: Antibacterial activity against Mycobacterium smegmatis MC2-155 measured after overnight incubation by broth double-dilution method; type: functional; conditions: str. MC2 155; how it was run: as §1
Staphylococcus aureus [29] = assay: Antibacterial activity against methicillin-resistant Staphylococcus aureus G14 measured after overnight incubation by broth double-dilution method; type: functional; how it was run: as §1
Enterococcus faecium = assay: Antibacterial activity against Enterococcus faecium BM4105-RF measured after overnight incubation by broth double-dilution method; type: functional; how it was run: as §1
Staphylococcus aureus [30] = assay: Antibacterial activity against methicillin-resistant Staphylococcus aureus S14 measured after overnight incubation by broth double-dilution method; type: functional; how it was run: as §1
Staphylococcus aureus [31] = assay: Antibacterial activity against methicillin-resistant Staphylococcus aureus C2 measured after overnight incubation by broth double-dilution method; type: functional; how it was run: as §1
Staphylococcus aureus [32] = assay: Antibacterial activity against methicillin-resistant Staphylococcus aureus NRS4 measured after overnight incubation by broth double-dilution method; type: functional; how it was run: as §1
[33] = Cytotoxicity against mouse RBCs assessed as hemolysis up to […] measured after 1 hr; type: toxicity, Erythrocyte; conditions: mouse red blood cells, read-out: Activity
Staphylococcus aureus [34] = assay: Antibacterial activity against methicillin-resistant Staphylococcus aureus S24 measured after overnight incubation by broth double-dilution method; type: functional; how it was run: as §1
Staphylococcus aureus [35] = assay: Bactericidal activity against methicillin-resistant Staphylococcus aureus S22 at 4 times MIC measured after 24 hrs by time kill analysis; type: functional
Klebsiella pneumoniae = assay: Antibacterial activity against Klebsiella pneumoniae ATCC 27736 measured after overnight incubation by broth double-dilution method; type: functional; how it was run: as §1
Escherichia coli = assay: Antibacterial activity against Escherichia coli MC1061 measured after overnight incubation by broth double-dilution method; type: functional; how it was run: as §1
Staphylococcus aureus [36] = assay: Bacteriostatic activity against methicillin-resistant Staphylococcus aureus S22 at 0.5 times MIC measured up to 3 to 6 hrs by time kill analysis; type: functional
Staphylococcus aureus [37] = assay: Antibacterial activity against methicillin-resistant Staphylococcus aureus G12 measured after overnight incubation by broth double-dilution method; type: functional; how it was run: as §1
[38] = Cytotoxicity against HEK293 cells assessed as cell death up to 10 ug/ml measured after 24 hrs by resazurin dye-based fluorescence analysis relative to untreated control; type: toxicity; conditions: human, hek293, 24 h
Staphylococcus aureus [39] = assay: Antibacterial activity against methicillin-resistant Staphylococcus aureus S17 measured after overnight incubation by broth double-dilution method; type: functional; how it was run: as §1
Staphylococcus aureus [40] = assay: Bacteriostatic activity against methicillin-resistant Staphylococcus aureus S22 at MIC measured up to 3 to 6 hrs by time kill analysis; type: functional
Acinetobacter baumannii = assay: Antibacterial activity against Acinetobacter baumannii ATCC 19606 measured after overnight incubation by broth double-dilution method; type: functional; how it was run: as §2
Staphylococcus aureus [41] = assay: Antibacterial activity against methicillin-resistant Staphylococcus aureus C1 measured after overnight incubation by broth double-dilution method; type: functional; how it was run: as §1
Listeria monocytogenes = assay: Antibacterial activity against Listeria monocytogenes ATCC 19115 measured after overnight incubation by broth double-dilution method; type: functional; how it was run: as §2
Salmonella enterica = assay: Antibacterial activity against Salmonella enterica ATCC 14028 measured after overnight incubation by broth double-dilution method; type: functional; how it was run: as §2
Staphylococcus aureus [42] = assay: Antibacterial activity against methicillin-resistant Staphylococcus aureus ATCC 33591 measured after overnight incubation by broth double-dilution method; type: functional; how it was run: as §1

For O=c1c2ccccc2[se]n1-c1ccccc1 [EBSELEN], the MIC (Staphylococcus aureus [1]) was 3.9 µg/mL (≈ 14.2 µM), the MIC (Staphylococcus aureus [2]) was 7.8 µg/mL (≈ 28.4 µM) and the Activity (Staphylococcus aureus [3]) was “Active”. The MIC (Staphylococcus aureus [4]) was 2 µg/mL (≈ 7.29 µM), the MIC (Enterococcus) was 1 µg/mL (≈ 3.65 µM) and the MIC (Staphylococcus aureus [5]) was 2 µg/mL (≈ 7.29 µM). The MIC (Staphylococcus aureus [6]) was 1 µg/mL (≈ 3.65 µM), the MIC (Staphylococcus aureus [7]) was 3.9 µg/mL (≈ 14.2 µM) and the MIC (Staphylococcus aureus [8]) was 3.9 µg/mL (≈ 14.2 µM). The Activity [9] was 20%, the MIC (Staphylococcus aureus [10]) was at most 0.25 µg/mL and the MIC (Pseudomonas aeruginosa) was over 125 µg/mL. For the same compound, the MIC [11] was 0.25 µg/mL (≈ 0.912 µM), the MIC (Staphylococcus aureus [12]) was 0.5 µg/mL (≈ 1.82 µM) and the MIC (Staphylococcus aureus [13]) was 1 µg/mL (≈ 3.65 µM). It also gave an Activity (Staphylococcus aureus [14]) of 60%, an MIC (Staphylococcus aureus [15]) of 3.9 µg/mL (≈ 14.2 µM) and an MIC (Staphylococcus aureus [16]) of 2 µg/mL (≈ 7.29 µM). It also gave an MIC (Enterobacter cloacae) of over 125 µg/mL, an MIC (Staphylococcus aureus [17]) of 1 µg/mL (≈ 3.65 µM) and an MIC (Enterococcus faecalis [18]) of at most 0.25 µg/mL. It also gave an MIC (Staphylococcus aureus [19]) of 1 µg/mL (≈ 3.65 µM), an MIC (Staphylococcus aureus [20]) of 2 µg/mL (≈ 7.29 µM) and an MIC (Staphylococcus aureus [21]) of 2 µg/mL (≈ 7.29 µM). The Activity (Staphylococcus aureus [22]) was 20%, the MIC [23] was over 125 µg/mL and the MIC (Staphylococcus aureus [24]) was 2 µg/mL (≈ 7.29 µM). For the same compound, the MIC (Staphylococcus aureus [25]) was 3.9 µg/mL (≈ 14.2 µM), the MIC (Staphylococcus aureus [26]) was 2 µg/mL (≈ 7.29 µM) and the MIC (Enterococcus faecalis [27]) was 0.5 µg/mL (≈ 1.82 µM). It also gave an MIC [28] of 7.8 µg/mL (≈ 28.4 µM), an MIC (Staphylococcus aureus [29]) of 1 µg/mL (≈ 3.65 µM) and an MIC (Enterococcus faecium) of 0.5 µg/mL (≈ 1.82 µM). It also gave an MIC (Staphylococcus aureus [30]) of at most 0.25 µg/mL, an MIC (Staphylococcus aureus [31]) of 1 µg/mL (≈ 3.65 µM) and an MIC (Staphylococcus aureus [32]) of 7.8 µg/mL (≈ 28.4 µM). For the same compound, the hemolysis at 1 h [33] was at most 20%, the MIC (Staphylococcus aureus [34]) was 0.5 µg/mL (≈ 1.82 µM) and the Activity (Staphylococcus aureus [35]) was “Active”. The MIC (Klebsiella pneumoniae) was over 125 µg/mL, the MIC (Escherichia coli) was 7.8 µg/mL (≈ 28.4 µM) and the Activity (Staphylococcus aureus [36]) was “Active”. The MIC (Staphylococcus aureus [37]) was 1 µg/mL (≈ 3.65 µM), the Activity [38] was “Non-Toxic” and the MIC (Staphylococcus aureus [39]) was 1 µg/mL (≈ 3.65 µM). For the same compound, the Activity (Staphylococcus aureus [40]) was “Active”, the MIC (Acinetobacter baumannii) was 15.6 µg/mL (≈ 56.9 µM) and the MIC (Staphylococcus aureus [41]) was 2 µg/mL (≈ 7.29 µM). The MIC (Listeria monocytogenes) was 1 µg/mL (≈ 3.65 µM), the MIC (Salmonella enterica) was over 125 µg/mL and the MIC (Staphylococcus aureus [42]) was 0.5 µg/mL (≈ 1.82 µM).

— ChEMBL document CHEMBL3864121, “Development of ebsulfur analogues as potent antibacterials against methicillin-resistant Staphylococcus aureus” (Bioorg Med Chem, 2016)
